Laboratory results: ChEMBL document CHEMBL1153925, “Synthesis, characterization and biological activity of ring-substituted 6-benzylamino-9-tetrahydropyran-2-yl and 9-tetrahydrofuran-2-ylpurine derivatives” (Bioorg Med Chem, 2009)

Experiments:
[1] = Stability assessed as compound peak area at pH 3 after 1 hr by HPLC-PDA method; format: physicochemical; conditions: read-out: Stability
In short: (§1)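 10^-2 M methanol solution diluted to 10^-4 M in McIlvaine buffer at pH 3, 4, 5, 6 or 7, then incubated at 25 °C. Direct injection onto reversed-phase C18 after 1 h and again after 24 h. Methanol/15 mM formic acid (pH 4, ammonium) gradient at 0.3 mL/min, PDA at 270 nm. Parent and released free base (m-topolin) reported as peak area %.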

[2] = Stability assessed as free base release at pH 3 after 1 hr by HPLC-PDA method; format: physicochemical; conditions: pH 3, 1 h; in short: as §1
[3] = Stability assessed as free base release at pH 6 after 1 hr by HPLC-PDA method; format: physicochemical; conditions: pH 6, 1 h; in short: as §1
[4] = system: Amaranthus; assay: Cytokinin activity in cotyledons assessed as dark induction of betacyanin synthesis at 100 uM relative to 6-benzylaminopurine; format: functional
[5] = Stability assessed as compound peak area at pH 5 after 1 hr by HPLC-PDA method; format: physicochemical; conditions: read-out: Stability; in short: as §1
[6] = Stability assessed as compound peak area at pH 4 after 24 hrs by HPLC-PDA method; format: physicochemical; conditions: read-out: Stability; in short: as §1
[7] = system: BJ; assay: Cytotoxicity against human BJ cells after 72 hrs by MTT assay; format: ADME, cell-based
[8] = Stability assessed as free base release at pH 5 after 24 hr by HPLC-PDA method; format: physicochemical; conditions: pH 5, 24 h; in short: as §1
[9] = Stability assessed as free base release at pH 7 after 24 hr by HPLC-PDA method; format: physicochemical; conditions: pH 7, 24 h; in short: as §1
[10] = Stability assessed as compound peak area at pH 6 after 1 hr by HPLC-PDA method; format: physicochemical; conditions: read-out: Stability; in short: as §1
[11] = Stability assessed as free base release at pH 4 after 24 hr by HPLC-PDA method; format: physicochemical; conditions: pH 4, 24 h; in short: as §1
[12] = Stability assessed as free base release at pH 5 after 1 hr by HPLC-PDA method; format: physicochemical; conditions: pH 5, 1 h; in short: as §1
[13] = Stability assessed as compound peak area at pH 3 after 24 hrs by HPLC-PDA method; format: physicochemical; conditions: read-out: Stability; in short: as §1
[14] = system: K562; assay: Cytotoxicity against human K562 cells after 72 hrs by Calcein AM assay; format: ADME, cell-based; conditions: K562, 72 h
[15] = system: Nicotiana tabacum; assay: Cytokinin activity in tobacco callus assessed as stimulation of callus growth at 1 uM relative to 6-benzylaminopurine; format: functional
[16] = Stability assessed as compound peak area at pH 7 after 1 hr by HPLC-PDA method; format: physicochemical; conditions: read-out: Stability; in short: as §1
[17] = Stability assessed as free base release at pH 6 after 24 hr by HPLC-PDA method; format: physicochemical; conditions: pH 6, 24 h; in short: as §1
[18] = Stability assessed as compound peak area at pH 7 after 24 hrs by HPLC-PDA method; format: physicochemical; conditions: read-out: Stability; in short: as §1
[19] = Stability assessed as compound peak area at pH 5 after 24 hrs by HPLC-PDA method; format: physicochemical; conditions: read-out: Stability; in short: as §1
[20] = Stability assessed as free base release at pH 7 after 1 hr by HPLC-PDA method; format: physicochemical; conditions: pH 7, 1 h; in short: as §1
[21] = Stability assessed as compound peak area at pH 6 after 24 hrs by HPLC-PDA method; format: physicochemical; conditions: read-out: Stability; in short: as §1
[22] = system: MCF7; assay: Cytotoxicity against human MCF7 cells after 72 hrs by Calcein AM assay; format: ADME, cell-based; conditions: MCF7, 72 h
[23] = system: Triticum aestivum; assay: Cytokinin activity in wheat leaf assessed as stimulation of retention of chlorophyll in excised leaves at 0.1 mM relative to 6-benzylaminopurine; format: functional
[24] = Stability assessed as compound peak area at pH 4 after 1 hr by HPLC-PDA method; format: physicochemical; conditions: read-out: Stability; in short: as §1
[25] = Stability assessed as free base release at pH 4 after 1 hr by HPLC-PDA method; format: physicochemical; conditions: pH 4, 1 h; in short: as §1
[26] = Stability assessed as free base release at pH 3 after 24 hr by HPLC-PDA method; format: physicochemical; conditions: pH 3, 24 h; in short: as §1

SMILES	remaining at 1 h [1] [%]	Activity [2] [%]	Activity [3] [%]	Activity [4] [%]	remaining at 1 h [5] [%]	remaining at 24 h [6] [%]	IC50 [7] [µM]	Activity [8] [%]	Activity [9] [%]	remaining at 1 h [10] [%]	Activity [11] [%]	Activity [12] [%]	remaining at 24 h [13] [%]	IC50 [14] [µM]	Activity [15] [%]	remaining at 1 h [16] [%]	Activity [17] [%]	remaining at 24 h [18] [%]	remaining at 24 h [19] [%]	Activity [20] [%]	also measured
Oc1cccc(CNc2ncnc3c2ncn3C2CCCO2)c1 (configuration not stated)	63.8	36.2	0.4	82	99.5	37.5	> 100	9.2	0.3	99.6	62.5	0.5	0.3	> 100	87	99.7	0.6	99.7	90.8	0.3	remaining at 24 h [21]: 99.4%; IC50 [22]: > 100 µM; Activity [23]: 131%; remaining at 1 h [24]: 97.2%; Activity [25]: 2.8%; Activity [26]: 99.7%
Oc1cccc(CNc2ncnc3c2ncn3C2CCCCO2)c1 (configuration not stated)	98.8	1.2	0.2	100	99.5	93.9	> 100	0.8	0.2	99.8	6.1	0.5	39.6	81	95	99.9	0.7	99.8	99.2	0.1	remaining at 24 h [21]: 99.3%; IC50 [22]: > 100 µM; Activity [23]: 140%; remaining at 1 h [24]: 99.5%; Activity [25]: 0.5%; Activity [26]: 60.4%
